Assay outcomes as filed in PubChem BioAssay.
MDM2 E3 inh – inhibitors of human Mdm2 E3 ubiquitin ligase; Q00987; AID 1230; cell-based MDM2 ubiquitination luciferase reporter, 2 h; 0 = plate control, 100 = twice control, blank-subtracted; hit rate 0.11% among 210,000; signal enhancement, % at 5 µM;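 active = signal enhancement of 30% or more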;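 also: luminescence tracks abundance of the self-degrading MDM2-luciferase fusion protein; higher signal means inhibition of MDM2 E3 ligase activity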
Target sequence (Q00987 whole entry, looked up, the tested form may be a part): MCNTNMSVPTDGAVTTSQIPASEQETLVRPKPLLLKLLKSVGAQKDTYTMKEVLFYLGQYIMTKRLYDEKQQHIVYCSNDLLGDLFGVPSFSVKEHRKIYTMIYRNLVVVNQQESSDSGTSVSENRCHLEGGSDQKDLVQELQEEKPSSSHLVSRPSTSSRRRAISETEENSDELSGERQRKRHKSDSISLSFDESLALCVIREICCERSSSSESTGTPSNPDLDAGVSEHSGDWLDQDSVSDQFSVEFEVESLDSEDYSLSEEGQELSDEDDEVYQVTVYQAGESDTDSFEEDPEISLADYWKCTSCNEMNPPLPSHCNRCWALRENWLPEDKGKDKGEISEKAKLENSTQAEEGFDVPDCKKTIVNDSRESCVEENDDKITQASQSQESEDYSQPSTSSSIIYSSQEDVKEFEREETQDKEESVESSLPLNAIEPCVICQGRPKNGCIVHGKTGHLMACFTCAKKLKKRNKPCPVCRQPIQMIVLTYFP
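test system = mammalian cells stably expressing self-ubiquitinating, self-degrading MDM2 E3–luciferase fusion | quantity = 2000 cells/well | incubation = cell settling 4 h, compound treatment 2 h, both 37 °C | signal = luminescence with SteadyLite reagent, 15 min at room temperature | evaluation = % enhancement relative to plate controls after blank subtraction | benchmarks = plate controls and plate blanks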
HSV replic up – increases HSV replication in cells. HSV replication augmentation in cells, fold increase. maximum fold increase. hit rate 0.005% among 220,000. AID 1956; in the data active = maximum fold increase above about 1.5; tested in PC3 cells
zVAD death inh – L929 zVAD cell death inhibition; L929 zVAD necroptosis rescue, ATP luminescence, 24 h; with zVAD 60 µM; viability rescue, % at 10 µM; hit rate 0.38% among 220,000;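 active = activation, scaled between plate controls, above about 75%, limit read from the data; inactive = activation under that limit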;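 also: 0% = zVAD with DMSO and 100% = DMSO alone without zVAD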
TNF death inh – inhibitors of TNF-alpha induced necroptosis in Jurkat FADD-/- cells | Jurkat FADD-/- TNF necroptosis rescue, ATP luminescence, 24 h; 0 = TNF only, 100 = no-TNF cells | activation (protection from cell death), % at 10 µM | hit rate 0.068% among 220,000 | AID 463075;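 active = activation, meaning protection from cell death, of at least 50% relative to plate controls; inactive = activation below 50%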;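 also: necroptosis triggered by 40 ng/mL TNF-alpha added together with compound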
E-sel TNF inh – blocks E-selectin expression induced by TNF alpha; HUVEC TNFa-induced E-selectin immunofluorescence, high content; inhibition, % at 2 µM; hit rate 0.71% among 120,000;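 active = inhibition above the batch mean plus 3 SD, and confirmed as a hit on visual image review, cut at about 43% in these data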;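 also: 0% = TNF-stimulated DMSO wells and 100% = unstimulated control wells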
* hit, by the source's call; i = inactive; ? = inconclusive; . = not tested or not shown. Rows were chosen to be rich in hits. Some 0.89% of all compounds tested hit in one or more screens of this group.

SMILES | MDM2 E3 inh | HSV replic up | zVAD death inh | TNF death inh | E-sel TNF inh
CCOc1ccccc1C1CC(=O)NC(SCC(=O)Nc2nccs2)=C1C#N (configuration not stated) | -6 | i | 93* | 82* | .
CCC(=O)Nc1ccc(C(=O)NCCCn2ccnc2)cc1 | -10 | i | 0 | 2 | 22
Cc1ccc(-c2nnc(CCC(=O)NCc3csc(C)n3)o2)s1 | -6 | i | 0 | 1 | .
CCCc1c(O)c2ccccc2[nH]c1=O | -23 | i | 0 | -1 | 52*
CC(C)Cn1cnc2c1c(=O)n(CC(=O)Nc1ccc3c(c1)OCO3)c(=O)n2Cc1ccccc1 | -2 | i | 0 | 0 | 71*
Cn1c(SCC(=O)N2CCOCC2)nnc1-c1cccc(NC(=O)c2ccccc2)c1 | -10 | i | 1 | 0 | 64*
CCOC(=O)C1C(=O)CC(C)(O)C(C(=O)OCC)C1c1ccc(OC)cc1 (configuration not stated) | -18 | i | 0 | 1 | .
COc1ccc(S(=O)(=O)NN(C)c2ncc(C(F)(F)F)cc2Cl)cc1 | 36* | . | 5 | 2 | -3
CCOC(=O)c1ccc(Nc2cc(C)nc(N3CCOCC3)n2)cc1 | -13 | i | 35 | -2 | 67*
COc1ccc2nc(NC(C)=O)sc2c1 | -31 | i | 64 | -1 | -23
CCC(C)C(=O)Nc1nc2ccc(OC)cc2s1 (configuration not stated) | -11 | i | 51 | 8 | .
O=C(c1ccc([N+](=O)[O-])cc1)N1CCSC1c1ccccc1Cl (configuration not stated) | -9 | i | -1 | 51* | .
COc1cc(OC)c(C2=NOC(C(=O)N3CCc4ccccc4C3)C2)cc1Cl (configuration not stated) | -17 | i | 0 | -1 | 2
CC(C)(C)C(=O)NC(=S)NNC(=O)c1ccc(Cl)cc1Cl | -5 | i | 25 | -1 | .
O=C(O)/C=C/c1ccc(S(=O)(=O)Nc2ccc(C(=O)NCC(=O)O)cc2)cc1 | -11 | i | -1 | 0 | .
CCS(=O)(=O)NCC(c1ccco1)N1CCN(c2ccccc2)CC1 (configuration not stated) | -8 | i | 2 | -2 | 70*
COC(=O)CCS(=O)(=O)c1nc(-c2ccccc2)cc(C(F)(F)F)n1 | 5 | i | 0 | -22 | 30
C=CCOc1ccc(/C=C/C(=O)Nc2ccc(C(=O)NC)cc2)cc1 | -11 | i | . | 0 | -32
COc1ccc(C(CC(=O)NCc2ccccc2)Sc2n[nH]c(-c3ccccc3)n2)cc1 (configuration not stated) | -14 | i | 1 | 2 | 92*
Cn1cc([N+](=O)[O-])c(C(=O)Nc2nccs2)n1 | -3 | i | 30 | 0 | .
Cc1c(C(=O)N/N=C/c2cccnc2)sc(=S)n1C | 0 | i | 2 | 0 | .
C=CCc1cccc(C2Nc3ccccc3C(=O)N2O)c1O (configuration not stated) | -9 | i | 0 | 2 | 62*
CCC(=O)NCCCc1nc2ccccc2n1Cc1ccccc1F | -2 | i | 0 | 0 | -31
CCOc1ccc(N2C(=O)CC(N(CCc3ccc(OC)cc3)C(=O)/C=C/C(=O)O)C2=O)cc1 (configuration not stated) | -22 | i | 0 | 0 | .
Brc1ccc(C2=CC(c3cccs3)n3ncnc3N2)cc1 (configuration not stated) | 8 | ? | 0 | -1 | 100*
SMILES | MDM2 E3 inh | HSV replic up | zVAD death inh | TNF death inh | E-sel TNF inh
CCC(=O)Nc1nnc(-c2ccccn2)o1 | -13 | i | 1 | -2 | 68*
Cn1c(SCc2ccc(C#N)cc2)nnc1-c1cccc(Cl)c1 | -32 | i | 0 | 4 | 60*
C=CCNC(=S)NNC(=O)c1ccc(Br)cc1 | -9 | i | 1 | 2 | 63*
COC(=O)c1ccc2c(=O)n(CCCCCC(=O)O)c(=S)[nH]c2c1 | -7 | i | . | -2 | -1
COc1ccccc1C(=O)NC(CCSC)C(=O)OCC(=O)NC(=O)NCc1ccco1 (configuration not stated) | -11 | i | 1 | 0 | 97*
CC1=CC(=O)C(C(C)C)=CC1=NC(=O)c1ccc(C)cc1 | -18 | i | 44 | 3 | 41
CCOc1cccc2cc(C(=O)NCCC3=CCCCC3)c(=O)oc12 | -5 | i | 11 | 0 | .
CCN(CC)C(=O)C12CC3CC(CC(Br)(C3)C1)C2 | 1 | i | 1 | 0 | .
Cc1ccc2cc(C#N)c(N3CCCN(C(=O)C4CCCO4)CC3)nc2c1C (configuration not stated) | -19 | i | 1 | 0 | 6
Cc1ccc(NC(=O)CCNS(=O)(=O)c2cc(Br)cnc2N)cc1Cl | -7 | i | . | 4 | -10
Oc1ccc(-c2csc(-c3ccccc3)n2)cc1O | -16 | i | 14 | -13 | 51*
O=C(NCCCn1ccnc1)C(=O)Nc1ccccc1 | -4 | i | 1 | -1 | .
c1ccc2c(c1)[nH]c1ccccc12 | . | i | . | . | .
Cc1ccc(CC(=O)Nc2ncc([N+](=O)[O-])s2)cc1 | -13 | i | 2 | 77* | .
O=C(NCc1cccc(Br)c1)C1CC(c2ccc(C(F)(F)F)cc2)=NO1 (configuration not stated) | . | i | . | . | .
COc1ccc(/C=N/NC(=O)c2cccc(Br)c2)cc1COc1ccccn1 | -6 | i | 1 | 3 | .
CCc1ccc2c(c1)C1(NN=C(c3ccc(C)cc3)S1)C(=O)N2 (configuration not stated) | 4 | i | -1 | -9 | 15
Cc1ccc(S(=O)(=O)Nc2ccc(NC(=O)Nc3ccc(F)cc3F)cc2)cc1 | -4 | i | 3 | 7 | 82*
O=C(CSCc1ccc([N+](=O)[O-])cc1)NC1CC2CCC1C2 (configuration not stated) | -12 | i | 5 | 63* | 18
Cc1ccnc(N2C(=O)C3C4CC(C(Br)C4Br)C3C2=O)c1 (configuration not stated) | -16 | i | 0 | -1 | 54*
Cc1ccc(C)n1-c1cccc(NC(=O)c2ccccc2)c1 | -5 | . | 0 | -1 | 93*
O=C(CCOc1ccccc1F)N1CCN(c2ccccc2O)CC1 | -19 | i | 2 | -1 | .
COc1ccccc1Cc1nc(-c2ccncc2)no1 | -12 | i | 0 | 0 | 77*
